Key:
Type in all cases: functional, cell-based
[1] = Cytotoxicity against human HL60 cells assessed as cell viability after 72 hrs by CCK cell proliferation assay; details: HL-60, 72 h
Procedure, shortened: (§1)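 Cells plated at 3,000–5,000 per well; dosing began 24 h after plating, using a rising concentration series. After 72 h, cell counting kit reagent added and incubation continued 1–4 h. Viable cells read as OD at 450 nm. Inhibition rate = (1 − OD treated/OD control) × 100%. Wells in triplicate, each compound tested three times; IC50 is the mean of three independent experiments.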

[2] = tested on: C6; experiment: Cytotoxicity against rat C6 cells assessed as cell viability after 72 hrs by CCK cell proliferation assay; details: C6, 72 h; procedure, shortened: as §1
[3] = Cytotoxicity against human SUM159 cells assessed as cell viability after 72 hrs by CCK cell proliferation assay; details: SUM-159-PT; procedure, shortened: as §1
[4] = tested on: MCF7; experiment: Cytotoxicity against human MCF7 cells assessed as cell viability after 72 hrs by CCK cell proliferation assay; details: MCF7, 72 h; procedure, shortened: as §1

Compound	IC50 [1] [µM]	IC50 [2] [µM]	IC50 [3] [µM]	IC50 [4] [µM]
C=C1C(=O)O[C@@H]2C3O[C@]3(C)CC/C=C(\C)CC[C@@H]12 (stereo partly specified)	2.5	6.6	10.3	6.9
C=C1C(=O)O[C@H]2[C@@H]1CC/C(C)=C/CC[C@@]1(C)O[C@@H]21	2.9	24	12.3	17.6
C=C1C(=O)O[C@H]2[C@H]1CC/C(C)=C\CC[C@@]1(C)O[C@@H]21	1.2	3.9	7.7	5.9
C=C1C(=O)O[C@H]2[C@@H]1CC/C(C)=C\CC[C@@]1(C)O[C@@H]21	4.2	41.8	3.5	13

— ChEMBL document CHEMBL3351257, “Total syntheses of parthenolide and its analogues with macrocyclic stereocontrol” (J Med Chem, 2014)
